From PubChem BioAssay
An excerpt weighted towards active compounds, which were near 1.1% of everything screened.
NR2E3 ag-1: human photoreceptor-specific nuclear receptor agonism. Q9Y5X4. CHO-S Gal4-NCOR/VP16-NR2E3 two-hybrid, luciferase. inhibition of corepressor binding, % at 3.98 µM. 360,000 compounds, 0.35% hits. AID 602229;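 active = inhibition above the mean of all tested compounds plus 3 SD, cut at about 70% in these data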;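 also: 0% = DMSO with NR2E3 transfected cells and 100% = cells lacking NR2E3 construct; higher means lower luciferase signal from less NR2E3 corepressor binding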
Target sequence (Q9Y5X4 whole entry, looked up, the tested form may be a part): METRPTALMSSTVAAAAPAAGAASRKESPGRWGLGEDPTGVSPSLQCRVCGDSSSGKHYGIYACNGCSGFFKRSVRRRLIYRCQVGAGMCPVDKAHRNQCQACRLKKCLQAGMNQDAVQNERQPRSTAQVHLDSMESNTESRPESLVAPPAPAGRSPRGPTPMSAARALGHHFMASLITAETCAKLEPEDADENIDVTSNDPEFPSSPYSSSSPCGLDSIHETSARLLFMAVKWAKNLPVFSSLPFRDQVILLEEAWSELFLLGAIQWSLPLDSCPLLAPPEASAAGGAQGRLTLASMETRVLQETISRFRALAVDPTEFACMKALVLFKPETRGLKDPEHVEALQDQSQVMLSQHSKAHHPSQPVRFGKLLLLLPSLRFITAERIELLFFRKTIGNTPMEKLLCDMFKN
HCV core dimer: HCV core protein dimerization inhibition; TR-FRET GST/Flag-core106 dimerization, 1536-well; 300,000 compounds, 0.33% hits; inhibition, % at 5 µM;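 active = inhibition above the mean of all tested compounds plus 3 SD, set per screening campaign, cut at about 45% in these data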
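Material: Tagged HCV core106 pair (GST and Flag) | Amount: GST-core106 13.5 nM, Flag-core106 17 nM | Medium: KF-containing HEPES buffer, pH 7.45, DTT, CHAPS, BSA | Reagent: Eu donor and XL665 acceptor anti-tag antibodies | Schedule: 4 h at 22.5 °C | Technique: Time-resolved FRET, ex 340 nm, em 617 and 671 nm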
NR2E3 ag-2: activates human photoreceptor nuclear receptor NR2E3; 320,000 compounds, 0.12% hits; GST-NR2E3/biotin-RetCOR TR-FRET, 1536-well; Q9Y5X4; inhibition of corepressor binding, % at 4.78 µM;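 active = percent inhibition above the cutoff of mean plus 3 SD of all tested compounds, set per screening campaign, cut at about 20% in these data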;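 also: 0% = DMSO wells and 100% = biotin wells as full block of FRET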
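Material: NR2E3–RetCOR corepressor complex | Quantity: 1.35 nM GST-tagged NR2E3 final | Schedule: 5 h at 4 °C | Replication: Singlicate compound wells | Reagent: RetCOR corepressor, biotinylated, 7 nM | Controls: Biotin wells as high control, 0.6% DMSO wells as low control | Signal: TR-FRET, Eu(K)-anti-GST donor, streptavidin-D2 acceptor, ex 340, em 617/671 nm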
DAGLB inh: diacylglycerol lipase beta (human) inhibition | AID 504411 | Q8NCG7 | 340,000 compounds, 0.059% hits | inhibition, % at 5.17 µM | HEK293T DAGLB membrane lysate, EnzChek fluorogenic substrate; in the data active = inhibition above about 34%;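 also: 0% = enzyme with vehicle and 100% = wells lacking enzyme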
Vif imaging: HIV Vif inhibition | HEK293T cells, Vif self-association by quenched fluorescence, imaging, 24 h | inhibition, % at 7.49 µM | 340,000 compounds, 0.35% hits | AID 602346; in the data active = inhibition above about 50%, passing the limit was not always enough
MT1-MMP act inh: blocks activation of human MT1-MMP | P50281 | 360,000 compounds, 0.061% hits | AID 651647 | GFP/RFP ratio change, % at 20 µM | HT1080 RFP-PRO-GFP cells, GFP/RFP ratio fluorescence, overnight; percent of plate control window, DMSO zero;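 active = GFP/RFP ratio change of at least 30% with cell ATP level not reduced by more than half and red fluorescence within 50% of control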
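Assay system – RFP-PRO-GFP reporter HT1080 cells · Compound dosing – single dose of 20 µM compound, 1% DMSO final · Incubation – overnight compound exposure at 37 °C · Measure – GFP/RFP fluorescence ratio · Benchmarks – DMSO wells and RFP-L50D-GFP cells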
NR2E3 ag confirm-1: NR2E3 (human) agonism, confirmation; shares compounds with NR2E3 ag-2; cell-free NR2E3 corepressor release, TR-FRET, 5 h; activation (reported as inhibition), % at 3.98 µM; 360 compounds, 39% hits; in the data active = activation above about 20%
PPARg-NCOR2 ag: PPARg-NCOR2 interaction agonism, NR2E3 counter-screen | AID 504787 | shares compounds with NR2E3 ag-2 | inhibition, % at 3.98 µM | 360 compounds, 45% hits | TR-FRET PPARg-NCOR2 coregulator interaction, biochemical; in the data active = inhibition above about 20%;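 also: 0% = DMSO vehicle and 100% = wells without protein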
DAGLB confirm: DAGLB (human) inhibition, confirmation screen. AID 504445. shares compounds with DAGLB inh. HEK293T DAGLB membrane lysate, EnzChek fluorogenic substrate. inhibition, % at 5.17 µM. 190 compounds, 73% hits;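 active = mean inhibition over triplicate wells above a set limit taken from the primary lipase screen, cut at about 34% in these data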;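 also: 0% = DAGLB with DMSO and 100% = wells lacking DAGLB enzyme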
NR2E3 ag confirm-2: NR2E3 agonism confirmed in two-hybrid assay. inhibition, % at 3.98 µM. CHO-S mammalian two-hybrid NR2E3-NCOR, luciferase luminescence. AID 624378. shares compounds with NR2E3 ag-1. 2,300 compounds, 51% hits;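 active = average inhibition above a cutoff equal to the mean inhibition of all tested compounds plus one SD, cut at about 70% in these data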;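 also: 0% = DMSO in NR2E3 cells and 100% = DMSO in cells lacking NR2E3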
VP16 counter: GAL4-VP16 reporter inhibition in NR2E3 agonist counterscreen. CHO-S GAL4-VP16 luciferase reporter, luminescence. 2,300 compounds, 29% hits. inhibition, % at 3.98 µM. shares compounds with NR2E3 ag-1;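 active = mean inhibition above a cutoff equal to the average over all tested compounds plus one standard deviation, cut at about 70% in these data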;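 also: luciferase from a UAS reporter driven by GAL4-VP16 transactivation; 0% = DMSO with VP16-transfected cells and 100% = DMSO with cells lacking VP16; higher means less reporter light so more repression of VP16 activity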
Starred values were filed as active, the others as inactive; . = not tested or not shown.

SMILES | NR2E3 ag-1 | HCV core dimer | NR2E3 ag-2 | DAGLB inh | Vif imaging | MT1-MMP act inh | NR2E3 ag confirm-2 | VP16 counter | others
NC(Cc1ccc(F)cc1)c1csc(Nc2ncccn2)n1 (stereo not given) | 50 | . | . | . | 5 | -13 | 22 | -7
C=Cc1cc(OC)c2c(c1)c(=O)oc1c2cc(OC)c2c(O)ccc(C3OC(C)C(O)C(C)(O)C3O)c21 (stereo not given) | -26 | . | . | 3 | -4 | -2 | . | .
O=[N+]([O-])c1cc(O)c(O)c([N+](=O)[O-])c1 | -31 | -4 | 1 | 42* | -3 | 9 | . | . | DAGLB confirm=33
COc1ccc(-c2nc3ccccc3c(=O)n2-c2ccc(OC)cc2)cc1 | -12 | 1 | 1 | -3 | 0 | -1 | . | .
CCN1/C(=C/C=C/C2=[N+](CC)c3ccccc3C2(C)C)C(C)(C)c2ccccc21 | 104* | . | . | -78 | -27 | 15 | 98* | 94*
c1ccc(-c2ccc(CN3Cc4ccccc4-n4nncc4C3)cc2)cc1 | 59 | . | . | -2 | -3 | -2 | 83* | 60
COc1cccc(C(c2nnnn2C(C)(C)C)N2CCC3(CC2)C(=O)NCN3c2ccccc2)c1OC (stereo not given) | -11 | . | . | . | 3 | -2 | . | .
CC1(C)C(C(=O)N2CCN(c3ccc(Cl)cc3)CC2)C1(C)C | -6 | 4 | -3 | -5 | -8 | -1 | . | .
CC1=CC(C)CC(C)OC(=O)CC(c2ccc(O)cc2)NC(=O)C(Cc2c(Br)[nH]c3ccccc23)N(C)C(=O)C(C)NC(=O)C(C)C1 (stereo not given) | 64 | . | . | 3 | 5 | -28 | 58 | 63
CO[C@H]1C=CCCC=CC(=O)O[C@H]([C@H](C)C(=O)CCCC2CC(=O)NC(=O)C2)C(C)=C[C@@H](C)[C@@H]1O | 4 | . | . | . | . | 1 | . | .
CC(C)c1ccc(C(c2c(O)c3ccccc3oc2=O)c2c(O)c3ccccc3oc2=O)cc1 | 75* | . | . | 11 | -6 | 1 | 91* | 53
CC(C)(C)C(=O)N1Cc2cc(N3CCCCC3)ccc2-n2nncc2C1 | -1 | . | . | . | -10 | -1 | . | .
COC(=O)C1=C(c2ccc(-c3ccccc3)c(F)c2)C[C@@H]2CC[C@H]1N2C(=O)N1CCCC1 | 71* | . | 2 | -2 | -5 | 16 | 54 | 56
N#Cc1c(Br)n(C2OC(CO)C(O)C2O)c2ncnc(N)c12 (stereo not given) | 43 | . | . | -2 | -2 | 11 | . | .
CN(Cc1cccc(-c2ccncc2)c1)C(=O)Oc1ccccc1Cc1ccccc1 | 81* | . | . | . | . | 4 | 80* | 79*
COC(=O)C1=C(c2ccc(-c3ccccc3)c(F)c2)C[C@@H]2CC[C@H]1N2C(=O)N1CCCCC1 | 37 | . | 2 | -10 | -17 | 2 | . | .
Cc1nc2c(=O)n(C)c(=O)nc-2n(C)n1 | 114* | 55* | 38* | -33 | 9 | -26 | 100* | 98* | NR2E3 ag confirm-1=40*;PPARg-NCOR2 ag=64*
CCC1CN2CCc3cc(OC)c(OC)cc3C2CC1CC1NCCc2c1[nH]c1ccc(O)cc21 (stereo not given) | 102* | . | . | 0 | -4 | -39 | 99* | 99*
CCOC(=O)c1cc2ccccc2n1C1CCN(Cc2ccccc2)CC1 | -1 | . | . | . | . | 2 | . | .
